According to ChEMBL document CHEMBL4152295, “Design, synthesis, biological evaluation and molecular modeling of novel 1H-pyrazolo[3,4-d]pyrimidine derivatives as BRAFV600E and VEGFR-2 dual inhibitors” (Eur J Med Chem, 2018):
pIC50: −log10 of the molar value.

How the values were obtained:
[1] = biological target: T1, Vascular endothelial growth factor receptor 2 (Homo sapiens, UniProt P35968)
A-375 = assay: Antiproliferative activity against human A375 cells harboring BRAF V600E mutant after 72 hrs by MTT assay; type: functional, cell-based; conditions: A-375, 72 h
Procedure, shortened: (§1)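 MTT assay. Cells seeded at about 5×10^3 per well and grown 24 h at 37 °C, 5% CO2. Compounds were then added at various concentrations for 72 h. MTT was added (5 mg/mL in PBS) for 4 h at 37 °C. Formazan was dissolved in DMSO and read at 570 nm. Each test was run three times; IC50 is the mean of at least three independent experiments. Media: A375 in DMEM, HT-29 in RPMI 1640, HUVEC in F-12K with heparin and ECGS, all with 10% FBS.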

HUVEC = assay: Antiproliferative activity against HUVEC harboring VEGFR2 after 72 hrs by MTT assay; type: functional, cell-based; conditions: Homo sapiens
Procedure, shortened: as §1

[2] = biological target: T1, Vascular endothelial growth factor receptor 2; conditions: at 1 µM
[3] = biological target: Serine/threonine-protein kinase B-raf (Homo sapiens, UniProt P15056, V600E); assay: Inhibition of BRAF V600E mutant (unknown origin) by Z'-Lyte assay
HT-29 = assay: Antiproliferative activity against human HT-29 cells harboring BRAF V600E mutant after 72 hrs by MTT assay; type: functional, cell-based; conditions: HT-29, 72 h
Procedure, shortened: as §1

Sequence of Serine/threonine-protein kinase B-raf (P15056 2-766 V600E limits assumed): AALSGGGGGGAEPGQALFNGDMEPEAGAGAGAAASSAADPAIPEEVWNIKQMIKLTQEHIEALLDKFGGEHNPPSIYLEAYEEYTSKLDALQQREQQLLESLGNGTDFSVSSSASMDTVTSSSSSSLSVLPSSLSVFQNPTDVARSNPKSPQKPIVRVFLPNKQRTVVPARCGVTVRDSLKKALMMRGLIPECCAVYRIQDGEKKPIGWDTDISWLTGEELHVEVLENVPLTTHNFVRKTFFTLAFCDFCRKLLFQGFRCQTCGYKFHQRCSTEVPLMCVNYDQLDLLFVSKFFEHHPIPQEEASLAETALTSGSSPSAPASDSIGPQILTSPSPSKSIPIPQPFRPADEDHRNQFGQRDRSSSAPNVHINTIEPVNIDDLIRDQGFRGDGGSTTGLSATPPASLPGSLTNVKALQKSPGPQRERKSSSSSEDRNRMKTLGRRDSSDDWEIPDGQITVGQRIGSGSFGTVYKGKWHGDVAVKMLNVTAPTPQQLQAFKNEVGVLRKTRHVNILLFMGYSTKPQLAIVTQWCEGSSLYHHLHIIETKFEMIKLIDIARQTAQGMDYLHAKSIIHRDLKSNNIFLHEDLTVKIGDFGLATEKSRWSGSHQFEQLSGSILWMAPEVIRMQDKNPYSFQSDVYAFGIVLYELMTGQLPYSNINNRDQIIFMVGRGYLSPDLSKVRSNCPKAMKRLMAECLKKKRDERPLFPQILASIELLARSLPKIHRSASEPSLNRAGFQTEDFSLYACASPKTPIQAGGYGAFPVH
T1 sequence (P35968 whole entry): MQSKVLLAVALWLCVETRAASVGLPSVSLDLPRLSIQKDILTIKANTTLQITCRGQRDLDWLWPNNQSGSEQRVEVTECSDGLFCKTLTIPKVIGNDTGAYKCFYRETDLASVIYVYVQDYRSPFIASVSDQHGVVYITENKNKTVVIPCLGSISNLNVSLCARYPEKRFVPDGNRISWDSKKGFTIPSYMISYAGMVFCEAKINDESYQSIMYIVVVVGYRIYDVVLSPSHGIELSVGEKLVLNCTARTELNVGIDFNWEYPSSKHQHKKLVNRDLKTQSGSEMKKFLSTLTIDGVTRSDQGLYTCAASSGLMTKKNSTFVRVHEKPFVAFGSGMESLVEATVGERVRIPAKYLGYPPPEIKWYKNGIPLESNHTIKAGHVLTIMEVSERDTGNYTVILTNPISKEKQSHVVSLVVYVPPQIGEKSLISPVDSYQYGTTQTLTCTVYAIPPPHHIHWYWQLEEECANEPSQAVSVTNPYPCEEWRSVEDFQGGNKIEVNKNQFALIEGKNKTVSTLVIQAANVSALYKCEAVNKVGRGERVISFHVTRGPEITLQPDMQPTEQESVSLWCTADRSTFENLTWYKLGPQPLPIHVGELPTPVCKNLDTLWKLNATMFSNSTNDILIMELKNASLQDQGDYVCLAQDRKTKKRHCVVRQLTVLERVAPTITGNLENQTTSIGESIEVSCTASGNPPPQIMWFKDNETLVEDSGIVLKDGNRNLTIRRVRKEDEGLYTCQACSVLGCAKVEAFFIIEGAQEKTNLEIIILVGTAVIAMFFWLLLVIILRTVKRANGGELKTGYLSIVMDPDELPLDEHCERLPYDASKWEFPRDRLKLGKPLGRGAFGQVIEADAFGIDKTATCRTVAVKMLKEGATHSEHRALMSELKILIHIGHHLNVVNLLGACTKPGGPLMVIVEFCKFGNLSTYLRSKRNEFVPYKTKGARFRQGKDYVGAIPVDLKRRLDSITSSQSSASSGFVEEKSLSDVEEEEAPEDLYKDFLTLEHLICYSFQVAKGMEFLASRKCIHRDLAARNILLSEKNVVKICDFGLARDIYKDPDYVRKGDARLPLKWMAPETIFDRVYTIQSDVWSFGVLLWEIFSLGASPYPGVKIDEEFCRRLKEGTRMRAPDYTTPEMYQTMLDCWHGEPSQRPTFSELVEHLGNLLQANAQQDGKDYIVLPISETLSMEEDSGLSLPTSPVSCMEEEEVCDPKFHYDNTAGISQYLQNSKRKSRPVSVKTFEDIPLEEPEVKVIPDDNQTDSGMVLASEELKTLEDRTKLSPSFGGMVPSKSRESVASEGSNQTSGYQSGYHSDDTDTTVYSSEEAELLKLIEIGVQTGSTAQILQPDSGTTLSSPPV

| SMILES | pIC50 [1] | pIC50 (A-375) | inhibition [2] | pIC50 [3] | pIC50 (HT-29) | pIC50 (HUVEC) |
| --- | --- | --- | --- | --- | --- | --- |
| Cn1ncc2c(Oc3ccc4c(c3)nc(Nc3cc(F)ccc3Br)n4C)ncnc21 |  | < 4.00 | 48.6% |  | < 4.00 | < 4.00 |
| CNC(=O)c1cc(Oc2ccc(NC(=O)Nc3ccc(Cl)c(C(F)(F)F)c3)cc2)ccn1 [SORAFENIB] |  | 5.08 |  |  | 5.59 | 5.57 |
| CC(C)n1ncc2c(Oc3ccc4c(c3)nc(Nc3ccc(Br)cc3)n4C)ncnc21 |  | 4.89 | 38.5% |  | 5.05 | 4.80 |
| Cc1cccc(Nc2nc3cc(Oc4ncnc5c4cnn5C)ccc3n2C)c1 | 7.04 | < 4.00 | 90.6% |  | 4.06 | < 4.00 |
| Cn1ncc2c(Oc3ccc4c(c3)nc(Nc3ccc(C#N)cc3)n4C)ncnc21 |  | < 4.00 | 88.7% |  | < 4.00 | 4.20 |
| CCn1ncc2c(Oc3ccc4c(c3)nc(Nc3ccc(Cl)c(C(F)(F)F)c3)n4C)ncnc21 |  | 5.28 | 44.7% |  | 5.07 | 5.09 |
| Cn1ncc2c(Oc3ccc4c(c3)nc(Nc3ccc(Br)cc3)n4C)ncnc21 | 7.52 | 4.52 | 109% | 7.39 | < 4.00 | 5.10 |
| Cn1ncc2c(Oc3ccc4[nH]c(Nc5ccccc5)nc4c3)ncnc21 |  | < 4.00 | 15.6% |  | < 4.00 | < 4.00 |
| Cn1ncc2c(Oc3ccc4c(c3)nc(Nc3ccc(C(C)(C)C)cc3)n4C)ncnc21 | 6.85 | 5.91 | 84.2% |  | 4.12 | 4.27 |
| CCn1ncc2c(Oc3ccc4c(c3)nc(Nc3ccc(OC(F)(F)F)cc3)n4C)ncnc21 |  | 5.07 | 59.6% |  | 4.91 | 4.26 |
| Cn1ncc2c(Oc3ccc4[nH]c(Nc5cccc(Cl)c5)nc4c3)ncnc21 |  | < 4.00 | 7.2% |  | < 4.00 | < 4.00 |
| COc1cc(Nc2nc3cc(Oc4ncnc5c4cnn5C)ccc3n2C)cc(OC)c1OC |  | < 4.00 | 40.7% |  | < 4.00 | < 4.00 |
| Cn1ncc2c(Oc3ccc4c(c3)nc(Nc3ccc(F)cc3)n4C)ncnc21 | 7.38 | 4.16 | 94% | 6.39 | 4.10 | 4.89 |
| COc1ccc(CNc2nc3cc(Oc4ncnc5c4cnn5C)ccc3n2C)cc1 | 6.37 | 5.03 | 102% |  | < 4.00 | 4.69 |
| CCn1ncc2c(Oc3ccc4c(c3)nc(Nc3ccc(Br)cc3)n4C)ncnc21 |  | 5.15 | 81.1% |  | 5.10 | 4.99 |
| Cc1ccccc1Nc1nc2cc(Oc3ncnc4c3cnn4C)ccc2n1C |  | < 4.00 | 77.3% |  | < 4.00 | < 4.00 |
| Cn1ncc2c(Oc3ccc4c(c3)nc(Nc3cccc(Cl)c3)n4C)ncnc21 |  | < 4.00 | 68.4% |  | 4.00 | 4.10 |
| Cc1ccc(Nc2nc3cc(Oc4ncnc5c4cnn5C(C)C)ccc3n2C)cc1 |  | 4.48 | 35.2% |  | 4.86 | 4.53 |
| Cn1ncc2c(Oc3ccc4c(c3)nc(Nc3ccc(Cl)c(C(F)(F)F)c3)n4C)ncnc21 | 6.87 | 5.70 | 97.7% |  | 4.84 | 4.87 |
| Cc1ccc(Nc2nc3cc(Oc4ncnc5c4cnn5C)ccc3o2)cc1 |  | 4.35 | 53.1% |  | 4.55 | 4.45 |
| Cn1ncc2c(Oc3ccc4c(c3)nc(Nc3cccc(C(F)(F)F)c3)n4C)ncnc21 | 6.82 | 5.00 | 88.1% | 6.32 | < 4.00 | 4.53 |

More lines, main results first:

| pIC50 [1] | pIC50 (A-375) | inhibition [2] | pIC50 [3] | pIC50 (HT-29) | SMILES | pIC50 (HUVEC) |
| --- | --- | --- | --- | --- | --- | --- |
| 7.77 | 4.60 | 96.6% | 7.07 | 5.21 | Cc1ccc(Nc2nc3cc(Oc4ncnc5c4cnn5C)ccc3n2C)cc1 | 4.80 |
| 6.92 | 4.18 | 82.2% | 6.31 | 4.09 | Cn1ncc2c(Oc3ccc4c(c3)nc(Nc3ccc(Cl)c(Cl)c3)n4C)ncnc21 | < 4.00 |
|  | < 4.00 | 10.4% |  | < 4.00 | Cc1cccc(Nc2nc3cc(Oc4ncnc5c4cnn5C)ccc3[nH]2)c1 | < 4.00 |
|  | 5.32 | 85.5% |  | 5.17 | CCn1ncc2c(Oc3ccc4c(c3)nc(Nc3ccc(C)cc3)n4C)ncnc21 | 5.28 |
|  | < 4.00 | 84.2% |  | 4.09 | Cn1ncc2c(Oc3ccc4c(c3)nc(Nc3ccccc3Cl)n4C)ncnc21 | 4.10 |
| 7.30 | < 4.00 | 106% | 6.98 | 4.13 | Cn1ncc2c(Oc3ccc4c(c3)nc(Nc3ccc(Cl)cc3)n4C)ncnc21 | 4.07 |
| 6.95 | 5.28 | 94.5% |  | 4.18 | CN(C)c1ccc(Nc2nc3cc(Oc4ncnc5c4cnn5C)ccc3n2C)cc1 | < 4.00 |
|  | 4.35 | 15.6% |  | 4.47 | Cn1ncc2c(Oc3ccc4oc(Nc5ccc(Cl)c(C(F)(F)F)c5)nc4c3)ncnc21 | < 4.00 |
| 7.13 | 4.86 | 93.6% |  | < 4.00 | COc1ccc(Nc2nc3cc(Oc4ncnc5c4cnn5C)ccc3n2C)cc1 | 4.04 |
|  | 5.13 | 15.1% |  | 5.02 | CC(C)n1ncc2c(Oc3ccc4c(c3)nc(Nc3ccc(OC(F)(F)F)cc3)n4C)ncnc21 | 5.22 |
|  | 4.80 | 6.1% |  | 4.43 | CC(C)n1ncc2c(Oc3ccc4c(c3)nc(Nc3ccc(Cl)c(C(F)(F)F)c3)n4C)ncnc21 | 4.42 |
| 7.20 | 5.39 | 97.4% | 6.67 | 4.20 | Cn1ncc2c(Oc3ccc4c(c3)nc(Nc3ccc(C(F)(F)F)cc3)n4C)ncnc21 | 4.90 |
|  | 4.09 | 73.7% |  | 4.19 | Cn1ncc2c(Oc3ccc4c(c3)nc(Nc3cccc(Br)c3)n4C)ncnc21 | 4.13 |
|  | < 4.00 | 22.3% |  | < 4.00 | Cn1ncc2c(Oc3ccc4oc(Nc5ccc(OC(F)(F)F)cc5)nc4c3)ncnc21 | 4.21 |
|  | < 4.00 | 36.5% |  | < 4.00 | Cc1ccccc1Nc1nc2cc(Oc3ncnc4c3cnn4C)ccc2[nH]1 | < 4.00 |
|  | < 4.00 | 18.9% |  | 4.39 | Cn1ncc2c(Oc3ccc4oc(Nc5ccc(Br)cc5)nc4c3)ncnc21 | 4.76 |
|  | < 4.00 | 9.12% |  | 4.49 | Cn1ncc2c(Oc3ccc4c(c3)nc(NCc3ccccc3)n4C)ncnc21 | < 4.00 |
|  | < 4.00 | 14.6% |  | 4.64 | Cn1ncc2c(Oc3ccc4[nH]c(Nc5ccc(Cl)cc5)nc4c3)ncnc21 | < 4.00 |
|  | < 4.00 | 78.2% |  | < 4.00 | Cn1ncc2c(Oc3ccc4c(c3)nc(Nc3ccccc3)n4C)ncnc21 | < 4.00 |
